High-throughput results as filed in PubChem.
ERp5 block – inhibitors of ERp5-driven insulin aggregation, primary screen, biochemical, turbidity, absorbance 650 nm, single point. Protein disulfide-isomerase A6 (Homo sapiens), Q15084. 90 min. inhibition, % at 9.99 µM. actives 0.05% (n = 350,000);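 active means mean replicate inhibition above about 25%, with every replicate also reaching it, limit read from the data, passing the limit was not always enough; inconclusive means only one of those two criteria met; inactive means neither criterion met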
PDI turbidity – inhibitors of human PDI, primary screen, biochemical, turbidity, single point, plate reader | AID 588391, 2011 | actives 0.052% (n = 350,000) | PDI insulin aggregation turbidity, A650, 90 min | inhibition, % at 10 µM;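 active means mean inhibition across replicates of 30% or more, whatever share of single replicates reach that level; inconclusive means mean inhibition below 30% while every single replicate reaches 30%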
Target sequence (P07237 whole entry, looked up): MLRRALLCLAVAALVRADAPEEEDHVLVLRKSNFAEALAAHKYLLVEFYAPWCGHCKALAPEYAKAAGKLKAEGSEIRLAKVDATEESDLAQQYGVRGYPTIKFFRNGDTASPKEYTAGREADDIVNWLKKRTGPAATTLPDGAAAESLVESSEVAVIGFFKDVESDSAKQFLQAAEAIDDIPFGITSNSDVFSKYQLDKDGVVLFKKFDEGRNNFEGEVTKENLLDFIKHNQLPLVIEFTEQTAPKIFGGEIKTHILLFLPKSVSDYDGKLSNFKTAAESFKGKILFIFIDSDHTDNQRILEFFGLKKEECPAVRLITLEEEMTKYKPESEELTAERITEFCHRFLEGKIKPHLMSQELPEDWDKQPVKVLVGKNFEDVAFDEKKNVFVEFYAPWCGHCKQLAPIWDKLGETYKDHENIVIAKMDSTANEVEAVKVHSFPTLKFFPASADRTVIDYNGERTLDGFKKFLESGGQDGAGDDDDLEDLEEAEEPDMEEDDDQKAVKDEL
FN deposition inh – inhibitors of fibronectin matrix deposition, primary screen, AH1F cells, Alexa488-fibronectin fluorescence, plate reader. AH1F fibroblasts, overnight. inhibition, % at 12.6 µM. actives 0.086% (n = 350,000). AID 743247, 2014;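 active means mean inhibition across replicates of 30% or more, regardless of how many single replicates reach that level; inconclusive means mean under 30% yet at least half of replicates reach 30%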;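 further: positive control wells lacked labelled fibronectin entirely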
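Assay system: AH1F fibroblast monolayer, labelled fibronectin deposition. Amount: 10000 cells per well. Also added: labelled fibronectin 24 nM. Compound: single-point pinned compound. Incubation: cell attachment 1 h, compound and FN exposure overnight. Detection: fluorescence after three HBSS washes, excitation 485 nm, emission 525 nm. Read-out: inhibition of fibronectin deposition signal.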
rRNA inh HTS – reduced GFP signal of wild-type E. coli, primary screen, bacterial rRNA inhibitor project, GFP/RFP fluorescence, OD600, single point; E. coli WT GFP vs humanized-ribosome RFP mutants, 24 h; active compounds read low; DMSO median 0, no signal -100; AID 720706, 2013; GFP signal change (wild-type ribosome), % (test concentration not listed); actives 1.6% (n = 350,000);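 active means significant combined selectivity score with lowered wild-type GFP, culture density cut under 30%, mutant RFP and density less affected; inactive means any of these conditions unmet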
PvdQ inh – P. aeruginosa PvdQ acylase inhibitors, primary screen, biochemical, fluorescence, plate reader and imaging, single point. PvdQ acylase [Pseudomonas aeruginosa LESB58]. actives 0.063% (n = 340,000). inhibition, % at 10 µM. purified PvdQ acylase; in the data active means inhibition above about 30%, passing the limit was not always enough; inconclusive means no clear call, values can overlap the other calls;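 further: 0% = vehicle neutral wells and 100% = reference inhibitor wells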
HIV Env fusion – inhibitors of HIV-1 Env-driven cell-cell fusion, primary screen, HeLa-JRFL effector, CEM21 target cells, luciferase | actives 1.1% (n = 360,000) | inhibition, % at 12.3 µM;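 active means mean replicate inhibition score of at least 50 and every replicate individually at or above 50; inconclusive means only one of the two criteria met; inactive means mean below 50 and not all replicates reaching 50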;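 further: 0% = plate neutral controls and 100% = maraviroc near 300 nM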
The depositor's hits bear a star; ? = inconclusive; . = not tested or not shown; ! = not active in a repeat; [ ] = remark or other dose. Only some compounds are listed: those with a hit (about 2.2% of all), similar ones and a draw of the others.

SMILES	ERp5 block	PDI turbidity	FN deposition inh	rRNA inh HTS	PvdQ inh	HIV Env fusion
C[C@H](CO)N1C[C@H](C)[C@H](CN(C)C(=O)C2CC2)OCc2ccccc2-c2c(n(C)c3ccccc23)C1=O	0.2	.	-1.7	-1.9	.	60.4*[16.7 µM]
O=C([C@@H]1N[C@@H]2c3ccc(-c4ccccc4F)c(=O)n3C[C@@H]2[C@H]1CO)N1CCCCC1	1.9	.	.	2.7	.	.
C/C=C/c1ccc2c(c1)O[C@@H](CN(C)S(C)(=O)=O)[C@H](C)CN([C@@H](C)CO)S2(=O)=O	68.1*	.	1.2	-6.1	.	4.9[16.7 µM]
Cc1sc2ncn(CC(=O)Nc3ccccc3F)c(=O)c2c1-c1ccccc1	0.2	1.8	7.3	-28.4*	-5.7	-22.3
CCn1c(SCc2nc(-c3ccc(OC)c(OC)c3)no2)nnc1-c1cccs1	2.1	4.4	.	-31.8*	-6.7	.
CCN(CC)CCOC(=O)c1ccc(NC(=O)CCCN2C(=O)/C(=C\c3cccs3)SC2=S)cc1	-3.5	-2.2	6.3	-26.6*	-1.3	19.9
COc1ccc(NC(=O)N[C@H]2C=C[C@H](CC(=O)NC3CCC3)O[C@H]2CO)cc1	17.2	.	.	-2.1	.	-3.0[16.7 µM]
COc1ccc(NC(=O)CSc2nc3ccsc3c(=O)n2CCC(=O)O)cc1	-1.5	-3.3	0.3	-4.1	.	60.1*
O=C(Nc1ccc2cn[nH]c2c1)c1c(Cl)cccc1Cl	.	0.5	.	.	3.0	-21.5
Cc1sc(NC(=O)c2sc3nc4c(C)cccc4cc3c2N)c(C#N)c1C	.	5.9	.	.	-11.1	-74.7
COc1ccc(S(=O)(=O)N(C)C[C@@H]2Oc3ccc(NC(=O)C4CCCCC4)cc3CC(=O)N([C@@H](C)CO)C[C@@H]2C)cc1	1.0	.	.	-1.3	.	65.7*[16.7 µM]
Cc1ccc(CN(CC(=O)N/N=C/c2ccccc2[N+](=O)[O-])S(=O)(=O)c2ccc(C)cc2)cc1	.	12.7	.	.	-8.9	.
COc1cc(NC(=O)c2cccc3c2C(=O)N(C2CCCCC2)C3)cc(OC)c1OC	0.9	-4.2	0.3	-40.9*	15.4	40.3
Oc1cccc2c(NC(=S)Nc3ccc(SC(F)F)cc3)cccc12	-1.1	23.2	.	-41.5*	-10.8	-16.7
C=CCn1c(-c2c[nH]c3ccccc23)n[nH]c1=S	.	2.2	1.6	.	-13.0	-132.4
O=C(Nc1ccc(F)cc1)C1CC2CCC1C2 (stereo unspecified)	1.3	6.4	-8.6	-2.8	-9.4	1.8
CN(C)C(=O)C[C@H]1C[C@@H]2c3cc(NC(=O)Nc4ccccc4F)ccc3O[C@@H]2[C@H](CO)O1	0.7	.	-0.1	-2.4	.	4.5[16.7 µM]
Cc1nc2c(-c3ccc(F)cc3)c(C)nn2c(C)c1CCC(=O)N1CCC(Cc2ccccc2)CC1	-5.8	-6.5	-3.9	11.5	4.9	55.2*
O=C(Nc1ccc(Br)cc1)N1CCc2ccccc2C1	6.2	-5.2	.	-39.3*	-10.1	-47.6
COc1ccc2cc(CO)c(Cl)nc2c1	2.7	-16.5	4.4	-1.6	-11.6	-9.4
C[C@@H]1CN([C@@H](C)CO)C(=O)c2cc(C#CC(C)(C)O)cnc2O[C@H]1CN(C)Cc1cncnc1	-0.5	.	9.8	-0.3	.	-1.8[16.7 µM]
CN(C)CC(=O)N1[C@@H]2c3ccc(C4=CCCCC4)c(=O)n3C[C@@H]2[C@@H](CO)[C@@H]1C(=O)Nc1nccs1	1.6	.	-6.0	-1.7	.	13.0[16.7 µM]
CCOc1ccc2ccccc2c1/C=N/n1cncn1	.	-1.5	13.0	.	-7.1	-101.1
CN(C)CCCN(Cc1ccccc1)C(=S)Nc1ccc(F)c(Cl)c1	0.2	4.9	-3.6	-45.8*	7.9	5.9
CCCNC(=O)N1CC2(CN(Cc3ccc(OC)cc3)C2)c2c(n(C)c3cc(OC)ccc23)[C@@H]1CO	.	.	.	4.3	.	.
SMILES	ERp5 block	PDI turbidity	FN deposition inh	rRNA inh HTS	PvdQ inh	HIV Env fusion
CN1c2ccc(C3=CCCCC3)cc2[C@@H]2[C@@H](CCN2C(=O)C2CC2)[C@@H]1CO	8.9	.	8.1	-13.3	.	.
CCCC#Cc1ccc2c(c1)O[C@H](CN(C)Cc1ccc3c(c1)OCO3)[C@H](C)CN([C@H](C)CO)S2(=O)=O	4.2	.	8.9	-5.3	.	55.7*[16.7 µM]
Cc1cc(C(=O)NCC(=O)OCC(=O)Nc2ccc(OC(F)F)cc2)ccc1[N+](=O)[O-]	-10.5	-5.1	5.0	-21.9*	8.9	15.1
C[C@@H]1CN([C@H](C)CO)S(=O)(=O)c2ccc(Br)cc2O[C@@H]1CN(C)Cc1ccccc1	1.6	.	.	-5.3	.	-23.4[16.7 µM]
Cc1noc(C)c1NC(=O)N(C)C[C@H]1Oc2ccc(NC(=O)c3ccncc3)cc2C(=O)N([C@H](C)CO)C[C@@H]1C	27.6*!	11.5	17.5	4.5	-12.8	-11.5
CO[C@@H]1CN(C)C(=O)c2ccc(NC(C)=O)cc2OC[C@@H](C)N(C(=O)c2ccccc2)C[C@@H]1C	.	.	-7.7	1.3	.	.
COc1ccccc1-c1ccc2c(c1)C(C)(Cc1ccc(Cl)c(Cl)c1)C(=O)N2 (stereo unspecified)	-5.0	4.2	3.0	4.5	.	99.8*
COc1cccc(-c2ccc([C@H]3[C@H](CO)N4CCCCN(C(=O)NC(C)C)C[C@@H]34)cc2)c1	1.1	.	.	-4.8	.	.
COc1ccc(NC(=S)N(Cc2ccc(Cl)cc2)Cc2ccc(C(=O)O)cc2)cc1Cl	4.6	3.8	11.2	-32.4*	1.9	-1.2
CSCCCNC(=S)N1CCN(c2ccc(C(C)=O)cc2)CC1	2.8	-5.7	-3.3	-6.8	-6.1	-6.0
C[C@H](CO)N1C[C@H](C)[C@H](CN(C)Cc2ccc(C(=O)Nc3ccccc3N)cc2)Oc2ccc(NS(C)(=O)=O)cc2CC1=O	2.0	.	.	-4.1	.	-4.1[16.7 µM]
C/C(=N\N)c1c(-c2ccccc2)c2cc(C)ccc2[nH]c1=O	1.5	3.6	3.0	15.0	-0.7	5.1
CC(=O)c1cnc(SCc2ccc(Cl)cc2)nc1C	7.4	-6.7	.	-28.2*	20.6	-6.7
COc1ccc(NC(=O)N2CCC3(CC2)CN(CC2CC2)[C@@H](CO)c2c3c3ccc(OC)cc3n2C)cc1	.	.	.	-2.6	.	.
O=C(O)C[C@H]1CC[C@H](NC(=O)CCN2CCCCC2)[C@H](CO)O1	-4.8	.	9.0	1.9	.	.
C[C@H](CO)N1C[C@H](C)[C@@H](CN(C)S(=O)(=O)c2ccc(F)cc2)Oc2c(NS(=O)(=O)c3cn(C)cn3)cccc2C1=O	.	.	-3.4	1.1	.	.
O=C(CCl)Nc1cccc(-c2cnc3ccccc3n2)c1	.	12.0	-0.8	.	7.1	-212.7
O=C(CC1C(=O)NCCN1Cc1cccc(F)c1)NC1CCCCC1 (stereo unspecified)	0.0	-3.1	3.3	.	-16.1	90.9*
COc1ccccc1NC(=O)N(C)C[C@@H]1OCc2ccccc2-c2c(n(C)c3ccccc23)C(=O)N([C@H](C)CO)C[C@@H]1C	-2.2	5.6	-4.8	-2.5	.	66.6*
CNC[C@H]1OCCCC[C@H](C)Oc2ccc(NS(=O)(=O)c3c(C)noc3C)cc2C(=O)N([C@H](C)CO)C[C@@H]1C	.	.	.	2.9	.	3.5[16.7 µM]
Cc1nc2c(-c3ccc(F)cc3)c(C)nn2c(C)c1CCC(=O)N1CCN(c2ccc(F)cc2)CC1	0.7	-2.9	-0.9	-6.7	-10.6	56.0*
